Active and inactive are the calls of the source. The rule behind the calls is not given here.
Columns and labels:
[1] = test system: Radical scavenging activity; experiment: Antioxidant activity assessed as DPPH radical scavenging activity incubated for 20 mins under dark condition by spectrophotometric analysis; format: functional
[2] = Antioxidant activity assessed as reduction of K3FeCN6 by spectrophotometric analysis in presence of FeCl3; format: functional
Outline: (§1)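 Reducing power: reduction of K3FeCN6 in the presence of FeCl3, read as absorbance of the ferric-ferrous complex. Response was linear over 1–100 μM, and the regression equation from that range gave EC50. Values are mean ± standard deviation, n = 3.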

[3] = Ratio of alpha-tocopherol EC50 to compound EC50 for reduction of K3FeCN6; format: functional
[4] = Ratio of ascorbic acid acid EC50 to compound EC50 for reduction of K3FeCN6
[5] = test system: Radical scavenging activity; experiment: Antioxidant activity assessed as DPPH radical scavenging activity at 5 to 500 uM incubated for 20 mins under dark condition by spectrophotometric analysis; format: functional
[6] = Antioxidant activity assessed as peroxyl radical scavenging activity at 8 uM to 1 mM by fluorescence assay relative to trolox; format: functional
Outline: (§2)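 ORAC assay: peroxyl radicals were generated by AAPH, and oxidation of fluorescein was measured. Results are expressed as Trolox equivalents, calculated from concentrations within the linear part of the calibration curve. Values are mean ± standard deviation, n = 3.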

[7] = Antioxidant activity assessed as trolox equivalents of peroxyl radical scavenging activity by fluorescence assay; format: functional; outline: as §2
[8] = Antioxidant activity assessed as hydroxyl radical scavenging activity at 8 uM to 1 mM by fluorescence assay relative to gallic acid; format: functional
Outline: as §2, with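 “HORAC” for “ORAC”, “hydroxyl” for “peroxyl”, “generated from hydrogen peroxide” for “generated”, “Fenton reaction,” for “AAPH,”, “gallic acid” for “Trolox”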

[9] = Antioxidant activity assessed as reduction of K3FeCN6 at 1 to 500 uM by spectrophotometric analysis in presence of FeCl3; format: functional; outline: as §1
[10] = Antioxidant activity assessed as gallic acid equivalents of hydroxyl radical scavenging activity by fluorescence assay; format: functional
Outline: as §2, with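 “HORAC” for “ORAC”, “hydroxyl” for “peroxyl”, “generated from hydrogen peroxide” for “generated”, “Fenton reaction,” for “AAPH,”, “gallic acid” for “Trolox”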

SMILES | EC50 [1] [µM] | EC50 [2] [µM] | Ratio EC50 [3] | Ratio EC50 [4] | Activity [5] | fold change (FC) [6] | Activity [7] [equiv] | fold change (FC) [8] | Activity [2] | Activity [9] | Activity [10] [equiv]
COc1cc(C[C@H](CO[C@@H]2O[C@H](CO)[C@@H](O)[C@H](O)[C@H]2O)[C@@H](CO[C@@H]2O[C@H](CO)[C@@H](O)[C@H](O)[C@H]2O)Cc2ccc(O)c(OC)c2)ccc1O (stereo in doubt; form 1) [(+)-SECOISOLARICIRESINOLDIGLUCOSIDE] | 83.9 | 275 | – | – | – | – | – | – | – | – | –
COc1cc(C[C@@H](CO[C@@H]2O[C@H](CO)[C@@H](O)[C@H](O)[C@H]2O)[C@H](CO[C@@H]2O[C@H](CO)[C@@H](O)[C@H](O)[C@H]2O)Cc2ccc(O)c(OC)c2)ccc1O | 124 | 332 | 3 | 3 | Active | 2 | 2.2 | 2 | Dose-dependent effect | Active | –
COc1cc(C[C@H](CO[C@@H]2O[C@H](CO)[C@@H](O)[C@H](O)[C@H]2O)[C@@H](CO[C@@H]2O[C@H](CO)[C@@H](O)[C@H](O)[C@H]2O)Cc2ccc(O)c(OC)c2)ccc1O (stereo in doubt; form 2) [(+)-SECOISOLARICIRESINOLDIGLUCOSIDE] | 158 | 292 | – | – | – | – | – | – | – | – | –
COc1cc(C[C@H](CO[C@@H]2O[C@H](CO)[C@@H](O)[C@H](O)[C@H]2O)[C@@H](CO[C@@H]2O[C@H](CO)[C@@H](O)[C@H](O)[C@H]2O)Cc2ccc(O)c(OC)c2)ccc1O (stereo in doubt; form 1) | – | – | – | – | Active | 2 | 2.55 | – | Dose-dependent effect | Active | 3.68
COc1cc(C[C@H](CO[C@@H]2O[C@H](CO)[C@@H](O)[C@H](O)[C@H]2O)[C@@H](CO[C@@H]2O[C@H](CO)[C@@H](O)[C@H](O)[C@H]2O)Cc2ccc(O)c(OC)c2)ccc1O (stereo in doubt; form 2) | – | – | 3 | 3 | Active | 2 | 3.03 | 2 | Dose-dependent effect | Active | –

Now from value to compound, other results behind:

EC50 [1] [µM] | EC50 [2] [µM] | SMILES | Ratio EC50 [3] | Ratio EC50 [4] | Activity [5] | fold change (FC) [6] | Activity [7] [equiv] | fold change (FC) [8] | Activity [2] | Activity [9] | Activity [10] [equiv]
133 | 945 | Cc1c(C)c2c(c(C)c1O)CC[C@@](C)(CCC[C@H](C)CCC[C@H](C)CCCC(C)C)O2 [ALPHA-TOCOPHEROL] | – | – | Active | – | – | – | – | Active | –
440 | 1130 | O=C1O[C@H]([C@@H](O)CO)C(O)=C1O [ASCORBIC ACID] | – | – | Active | – | – | – | – | Active | –

Source: ChEMBL document CHEMBL2424630, “Synthesis and antioxidant evaluation of (S,S)- and (R,R)-secoisolariciresinol diglucosides (SDGs)” (Bioorg Med Chem Lett, 2013)
